The results in this text go back to ChEMBL document CHEMBL1938395, “New benzimidazole derivatives as antiplasmodial agents and plasmepsin inhibitors: synthesis and analysis of structure-activity relationships” (Bioorg Med Chem Lett, 2012).

The target of one assay is Cathepsin D (Homo sapiens, UniProt P07339). The experiment in a line: Inhibition of human cathepsin D using DABCYL-Glu-Arg-Nle-Phe-Leu-Ser-Phe-Pro-EDANS as substrate by FRET analysis. The gist of the method: (§1)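 Enzyme (plasmepsin II or cathepsin D) at 1.2 nM with 1.0 µM FRET substrate in 0.1 M sodium acetate pH 5.0, 10% glycerol, 0.01% Tween 20. Compounds were dissolved in DMSO and added before substrate, at 5.0% final DMSO. Fluorescence was read at excitation 336 nm and emission 490 nm. Triplicates.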

Assay [1] relates to Plasmodium falciparum. The experiment in a line: Antiplasmodial activity against late ring stage Plasmodium falciparum HB3 assessed as [3H]hypoxanthine incorporation after 24 hrs by scintillation counting. Format: functional, organism-based. The gist of the method:
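Late ring stage cultures at 0.5% parasitemia were exposed to a range of compound concentrations in hypoxanthine-free rich medium for 42 h. 0.5 µCi [3H]hypoxanthine was then added and incubation continued for 24 h. Cells were harvested on glass fiber paper and counted by scintillation. Percent inhibition of uptake versus concentration was fitted with a modified dose–response logistic equation for IC50.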

A further assay has as its target Plasmepsin II (Plasmodium falciparum, UniProt P46925). The experiment in a line: Inhibition of Plasmodium falciparum plasmepsin-2 using DABCYL-Glu-Arg-Nle-Phe-Leu-Ser-Phe-Pro-EDANS as substrate by FRET analysis. The gist of the method: as §1
The subject of assay [2] is Plasmodium falciparum. The experiment in a line: Antiplasmodial activity against late ring stage Plasmodium falciparum HB3 after 1 hr by acridine orange staining-based flow cytometric analysis. Format: functional, organism-based. The note with it: HB3, 1 h.

pIC50: −log10 of the molar value.

Sequence of Plasmepsin II (P46925 whole entry): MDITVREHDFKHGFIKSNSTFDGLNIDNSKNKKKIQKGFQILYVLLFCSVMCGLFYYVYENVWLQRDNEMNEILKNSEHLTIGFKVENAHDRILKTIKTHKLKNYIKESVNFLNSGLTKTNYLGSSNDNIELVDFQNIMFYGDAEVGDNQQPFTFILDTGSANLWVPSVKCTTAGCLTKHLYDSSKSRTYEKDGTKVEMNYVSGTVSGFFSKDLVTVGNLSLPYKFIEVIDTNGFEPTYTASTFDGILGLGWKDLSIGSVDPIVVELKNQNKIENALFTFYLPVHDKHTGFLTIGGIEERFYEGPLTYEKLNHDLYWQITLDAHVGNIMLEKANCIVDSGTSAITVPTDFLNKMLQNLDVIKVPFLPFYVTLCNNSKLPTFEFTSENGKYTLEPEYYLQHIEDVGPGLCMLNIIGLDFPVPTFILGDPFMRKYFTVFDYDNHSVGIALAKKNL
Sequence of Cathepsin D (P07339 65-162 limits assumed): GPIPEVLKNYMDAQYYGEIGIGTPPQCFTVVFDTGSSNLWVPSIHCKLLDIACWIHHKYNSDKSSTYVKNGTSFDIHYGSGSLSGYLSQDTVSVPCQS
Sequence of Cathepsin D (P07339 169-412 limits assumed): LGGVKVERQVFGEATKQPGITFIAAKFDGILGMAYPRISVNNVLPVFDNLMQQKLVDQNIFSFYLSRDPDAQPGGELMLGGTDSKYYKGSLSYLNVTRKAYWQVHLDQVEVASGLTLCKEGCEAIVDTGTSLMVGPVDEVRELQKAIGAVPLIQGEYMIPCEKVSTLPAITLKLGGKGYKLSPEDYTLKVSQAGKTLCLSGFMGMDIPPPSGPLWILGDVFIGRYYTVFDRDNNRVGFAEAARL

Take `O=C(Cn1c(-c2ccccn2)nc2ccccc21)c1cccc([N+](=O)[O-])c1`: the pIC50 was 4.67 at Cathepsin D, at most 5.52 with Plasmodium falciparum [1] and 4.69 at Plasmepsin II.

Regarding `O=C(Cn1c(-c2ccccn2)nc2ccccc21)c1ccc(O)c(O)c1`, the pIC50 was 4.55 on Cathepsin D, at most 5.52 in the assay on Plasmodium falciparum [1] and 4.71 against Plasmepsin II.

Consider `O=C(Cn1c(-c2ccccn2)nc2ccccc21)c1ccc(Cl)cc1`, for which the pIC50 is 4.50 against Cathepsin D, 6.15 in the assay on Plasmodium falciparum [1] and 4.67 at Plasmepsin II.

In the case of `O=C(Cn1c(-c2ccccn2)nc2ccccc21)c1ccccc1[N+](=O)[O-]`, the pIC50 is 4.41 against Cathepsin D, at most 5.52 with Plasmodium falciparum [1] and 4.51 at Plasmepsin II.

Consider `O=C(Cn1c(-c2ccccn2)nc2ccccc21)c1ccc([N+](=O)[O-])cc1`, for which the pIC50 on Cathepsin D is 4.75; in the assay with Plasmodium falciparum [1], 5.68; against Plasmepsin II, 4.52.

For the compound `O=C(Cn1c(-c2ccccn2)nc2ccccc21)c1ccc(F)cc1`, the pIC50 at Cathepsin D was 4.50; in the assay on Plasmodium falciparum [1], 5.52; on Plasmepsin II, 5.00.

On to `O=C(Cn1c(-c2ccccn2)nc2ccccc21)c1ccc(F)cc1F`, for which the pIC50 against Cathepsin D is 4.35; with Plasmodium falciparum [1], at most 5.52; on Plasmepsin II, 4.32.

For the compound `O=C(Cn1c(-c2ccccn2)nc2ccccc21)c1ccccc1`, the figures for the pIC50 against Cathepsin D, in the assay with Plasmodium falciparum [1] and against Plasmepsin II were 4.41, at most 5.52 and 5.00, respectively.

On to `O=C(Cn1c(-c2ccccn2)nc2ccccc21)c1ccc(-c2ccccc2)cc1`, for which the negative logarithm of the IC50 (pIC50) in the assay on Plasmodium falciparum [2] is 6.78; at Cathepsin D, 5.70; with Plasmodium falciparum [1], 6.80; on Plasmepsin II, 4.83.

As for `COc1ccc(C(=O)Cn2c(-c3ccccn3)nc3ccccc32)cc1`, the pIC50 against Cathepsin D was 4.85; in the assay on Plasmodium falciparum [1], at least 5.52; at Plasmepsin II it was 4.42.

For `COc1ccc(OC)c(C(=O)Cn2c(-c3ccccn3)nc3ccccc32)c1`, the pIC50 was 4.67 against Cathepsin D, at least 5.52 in the assay on Plasmodium falciparum [1] and 4.47 at Plasmepsin II.
